The subject of test [1] is HT-29. Kind of test: Induction of Nrf2 expression in human HT-29 cells nuclei homogenates over 1 to 6 hrs by Western blotting method. Format: functional, cell-based. The gist of the method:
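HT29 cells treated and fractionated, and nuclear homogenates immunoblotted with anti-Nrf2 (1:500) after SDS-PAGE and nitrocellulose transfer. Primary antibody overnight at 4°C, HRP secondary and chemiluminescence. Blots stripped and reprobed for GAPDH (1:10 000) for normalization, with the DMSO ratio set to 1.00. Representative of three independent experiments.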

For test [2], the system named is HT-29. Kind of test: Induction of HO1 expression in human HT-29 cells at 1.5 uM after 24 hrs by Western blotting method. Format: functional. The gist of the method: (§1)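 HT29 whole-cell lysates in Hepes/KOH pH 7.5 with EDTA, KCl, NP40, DTT, protease inhibitors; 50 µg protein on 10–15% SDS-PAGE, nitrocellulose, overnight 4°C primary antibody (GCL 1:500, HO-1 1:1000), HRP secondary, chemiluminescence. Bands normalized to GAPDH (1:10 000), DMSO ratio set at 1.00; representative of three independent experiments.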

For test [3], the system named is HT-29. Kind of test: Induction of HO1 expression in human HT-29 cells at 1.5 uM after 2 hrs by Western blotting method. Format: functional. The essentials: as §1
The subject of test [4] is HT-29. Kind of test: Reduction in cell viability of human HT-29 cells assessed as reduction in living cell level at cytotoxic IC50 level after 24 to 48 hrs by DCF-DA and propidium iodide staining based flow cytometry. Format: functional. The essentials: (§2)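 HT29 cells treated two days after seeding, then loaded together with 50 µM DCF-DA and 25 µg/mL propidium iodide for 15 min at 37°C. Cells trypsinised, washed and resuspended in PBS; 30 000 cells per sample read by flow cytometry (FL-1, FL-3). Viable cells (PI-negative, DCF-positive) given as % of total events. Triplicates, two independent experiments.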

Test [5] has as its system HT-29. Kind of test: Induction of HO1 expression in human HT-29 cells at 2.5 uM after 4 hrs by Western blotting method. It is filed as functional. The gist of the method: as §1
For test [6], the system named is HT-29. Kind of test: Induction of cell cycle arrest in human HT-29 cells assessed as accumulation at G0/G1 phase by propidium iodide staining based flow cytometry (reference value: 67.7 +/- 0.5%). It is filed as functional.
Test [7] deals with HT-29. Kind of test: Induction of NQO1 expression in human HT-29 cells at 2.5 uM after 4 hrs by Western blotting method. Format: functional. The essentials:
(§3)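 Whole-cell lysates from treated HT29 cells in pH 7.5 Hepes/KOH buffer with EDTA, KCl, Igepal, DTT and protease inhibitors. 50 µg protein run on 10-15% SDS-PAGE and transferred to nitrocellulose. Probed overnight at 4°C with anti-HO-1 (1:1 000), anti-NQO1 (1:1 000) or anti-GCL (1:500), then HRP secondary for 45 min and chemiluminescence. Bands normalized to GAPDH (1:10 000), with the DMSO ratio set to 1.00. Representative of three experiments.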

Test [8] concerns HT-29. Kind of test: Reduction in cell viability of human HT-29 cells assessed as reduction in living cell level at 2.5 uM after 24 to 48 hrs by DCF-DA and propidium iodide staining based flow cytometry. Format: functional. The essentials:
as §2

For test [9], the system named is HT-29. Kind of test: Induction of HO1 expression in human HT-29 cells at 2.5 uM after 6 hrs by Western blotting method. It is filed as functional. The gist of the method:
as §1

Test [10] deals with HT-29. Kind of test: Induction of GCL expression in human HT-29 cells at 2.5 uM after 6 hrs by Western blotting method. Format: functional. The gist of the method:
as §1

Test [11] concerns HT-29. Kind of test: Induction of HO1 expression in human HT-29 cells at 2.5 uM after 24 hrs by Western blotting method. It is filed as functional. The gist of the method:
as §1

In test [12] the test system is HT-29. Kind of test: Induction of GCL expression in human HT-29 cells at 2.5 uM after 4 hrs by Western blotting method. Format: functional. The gist of the method: as §1
For test [13], the system named is HT-29. Kind of test: Induction of NQO1 expression in human HT-29 cells at 2.5 uM after 24 hrs by Western blotting method. It is filed as functional. The gist of the method: as §3
In test [14] the test system is HT-29. Kind of test: Induction of NQO1 expression in human HT-29 cells at 2.5 uM after 6 hrs by Western blotting method. Format: functional. The gist of the method:
as §3

Test [15] deals with HT-29. Kind of test: Induction of GCL expression in human HT-29 cells at 2.5 uM after 2 hrs by Western blotting method. Format: functional. The gist of the method:
as §1

Test [16] concerns HT-29. Kind of test: Induction of cell cycle arrest in human HT-29 cells assessed as accumulation at subG1 phase by propidium iodide staining based flow cytometry (reference value: 2.3 +/- 0.1%). It is filed as functional.
In test [17] the test system is HT-29. Kind of test: Reduction in cell growth of human HT-29 cells at 2.5 uM after 3 days by trypan blue dye exclusion assay. It is filed as functional, cell-based. The essentials:
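HT29 cells treated daily from 48 h after seeding, over three days with daily medium changes, in 0.1% (v/v) DMSO vehicle. Cells trypsinised, mixed 1:1 with 0.04% trypan blue, and living cells counted by haemocytometer under microscope. Mitotic index is treated count relative to DMSO control. Triplicate determinations, two independent experiments, mean ± S.E.M.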

For test [18], the system named is HT-29. Kind of test: Induction of HO1 expression in human HT-29 cells at 2.5 uM after 2 hrs by Western blotting method. It is filed as functional. The gist of the method:
as §1

Test [19] deals with HT-29. Kind of test: Induction of NQO1 expression in human HT-29 cells at 2.5 uM after 2 hrs by Western blotting method. Format: functional. The gist of the method:
as §3

Test [20] concerns HT-29. Kind of test: Growth inhibition of human HT-29 cells at 2.5 uM after 3 days by trypan blue dye exclusion assay. Format: functional. To be noted: HT-29, 72 h, read-out: GI. The essentials: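 HT29 cells treated 48 h after seeding, dosed daily with daily medium change over three days; drug diluted in DMSO, controls 0.1% (v/v) DMSO. Cells trypsinized, mixed 1:1 with 0.04% trypan blue, live cells counted by hematimeter. Reported as mitotic index (treated/DMSO count); triplicates from two independent experiments.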

For test [21], the system named is HT-29. Kind of test: Induction of cell cycle arrest in human HT-29 cells assessed as accumulation at G2/M phase by propidium iodide staining based flow cytometry (reference value: 11.3 +/- 1%). It is filed as functional.
Test [22] concerns HT-29. Kind of test: Induction of GCL expression in human HT-29 cells at 2.5 uM after 24 hrs by Western blotting method. It is filed as functional. The essentials: as §1
Test [23] relates to HT-29. Kind of test: Induction of ROS generation in human HT-29 cells at cytotoxic IC50 level after 6 hrs by DCF-DA staining based fluorescence assay. It is filed as functional, cell-based. The gist of the method:
(§4)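 HT29 cells treated two days after seeding, then loaded with 50 µM DCF-DA for 15 min at 37°C. Cells trypsinized, washed and resuspended in PBS, and 30 000 cells/sample read by flow cytometry (FL-1). Expressed as % of DMSO-treated cells; […] for 1 h served as positive control. Triplicates from three independent experiments.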

Test [24] concerns HT-29. Kind of test: Induction of ROS generation in human HT-29 cells at cytotoxic IC50 level after 1 hr by DCF-DA staining based fluorescence assay. It is filed as functional, cell-based. The essentials: as §4
Test [25] has as its system HT-29. Kind of test: Induction of GCL expression in human HT-29 cells at 3.8 uM after 6 hrs by Western blotting method. Format: functional. The gist of the method: as §1
For test [26], the system named is HT-29. Kind of test: Induction of ROS generation in human HT-29 cells at cytotoxic IC50 level after 30 mins by DCF-DA staining based fluorescence assay. It is filed as functional, cell-based. The essentials:
as §4

Test [27] concerns HT-29. Kind of test: Induction of NQO1 expression in human HT-29 cells at 10 uM after 4 hrs by Western blotting method. It is filed as functional. The gist of the method:
as §3

For test [28], the system named is HT-29. Kind of test: Induction of redox status changes in human HT-29 cells assessed as ROS content in presence of 1 mM ascorbic acid by DCF-DA staining based fluorescence assay (reference value: 64.7 +/- 2.6%).
For test [29], the system named is HT-29. Kind of test: Induction of NQO1 expression in human HT-29 cells at 6.4 uM after 6 hrs by Western blotting method. It is filed as functional. The gist of the method:
as §3

The source made the active and inactive calls. The rule behind the calls is not given here.

With `CN(C)c1ccc(/C=C2\S/C(=N\c3csc(-c4ccc(Cl)cc4)c3)NC2=O)cc1`, in the test with HT-29 [1], the outcome was inactive. Also, the “fold change (FC)” value in the test with HT-29 [2] and with HT-29 [3] was 1 in each case. The inhibition result with HT-29 [4] was “Active”.

Turning to `COc1ccc(/C=C2\S/C(=N\c3nc(-c4ccc(Cl)cc4)cs3)NC2=O)cc1`, the “fold change (FC)” value in the test on HT-29 [5] is 1; in the test on HT-29 [7] it was 0.85; with HT-29 [9], 1; in the test on HT-29 [10] it was 0.86; with HT-29 [11], 1; with HT-29 [12], 0.87. Besides, the “fold change (FC)” value in the test on HT-29 [13] came out at 0.85; in the test on HT-29 [14] it was 0.96; in the test with HT-29 [15] it was 1.06; in the test on HT-29 [18] it was 1; in the test on HT-29 [19], 1.07; with HT-29 [22], 0.98. Besides, in the test with HT-29 [1], the result was inactive. Further, the Activity with HT-29 [6] came out at 58.7%; in the test with HT-29 [16], 20.9%; in the test with HT-29 [21], 24.1%. Besides, the inhibition result with HT-29 [8] and in the test with HT-29 [17] was “Active” in each case. In the test with HT-29 [20], the inhibition of growth at 2.5 µM turned out to be 90%.

As for `COc1ccc(/C=C2\S/C(=N\c3csc(-c4ccc(Cl)cc4)c3)NC2=O)cc1`, the outcome in the test on HT-29 [1] and in the test on HT-29 [23] was inactive. For the same compound, the outcome with HT-29 [24] was Active. Moreover, the “fold change (FC)” value with HT-29 [25] is 1.69. Also, the inhibition entry in the test with HT-29 [4] is “Active”.

On to `COc1ccc(/C=C2\S/C(=N\c3csc(-c4ccc(Cl)cc4)c3)NC2=O)cc1OC`, for which the outcome in the test on HT-29 [23] was inactive. The result in the test with HT-29 [26] and with HT-29 [24] was Active. Besides, in the test on HT-29 [4], the inhibition entry was “Active”. Moreover, the “fold change (FC)” value in the test with HT-29 [27] was 1.26.

`CN(C)c1ccc(/C=C2\S/C(=N\c3nc(-c4ccc(Cl)cc4)cs3)NC2=O)cc1`: the “fold change (FC)” value was 1 with HT-29 [5]; 0.67 with HT-29 [7]; 1 with HT-29 [9]; 1.2 with HT-29 [10]; 1 in the test on HT-29 [11]; 0.99 in the test on HT-29 [12]. Also, the “fold change (FC)” value in the test with HT-29 [13] is 0.78; in the test on HT-29 [14], 0.72; in the test on HT-29 [15] it was 0.98; in the test with HT-29 [18] it was 1; in the test with HT-29 [19], 0.93; with HT-29 [22], 1.18. For the same compound, in the test with HT-29 [1], the result was inactive. The Activity in the test on HT-29 [6] is listed as 60.6%; in the test on HT-29 [28] it was 158.8%; with HT-29 [16], 16.2%; in the test on HT-29 [21] it was 18.7%. Besides, the inhibition result in the test on HT-29 [8] and in the test with HT-29 [17] was “Active” throughout. Moreover, the inhibition of growth at 2.5 µM in the test with HT-29 [20] amounted to 90%.

For the compound `Cc1ccc(/C=C2\S/C(=N\c3csc(-c4ccc(Cl)cc4)c3)NC2=O)cc1`, the “fold change (FC)” value in the test with HT-29 [29] was found to be 1.86. Further, the result with HT-29 [1] was inactive. For the same compound, in the test with HT-29 [4], the inhibition entry is “Active”.

Source of the values: ChEMBL document CHEMBL3414496, “Synthesis and biological evaluation of novel 2-heteroarylimino-1,3-thiazolidin-4-ones as potential anti-tumor agents” (Eur J Med Chem, 2015).
